Results as given in ChEMBL document CHEMBL1121432, “Tricyclics with analgesic and antidepressant activity. 1. [[(Alkylamino)ethyl]thio]dibenz[b,f]oxepins and 10,11-dihydro derivatives” (1980).

Columns and labels:
Type in all cases: functional
Mus musculus [1] = test: Anticonvulsant activity to prevent pentamethylenetetrazole (MTZ) induced lethality in mice after oral administration
Mus musculus [2] = test: Antipsychotic activity to prevent amphetamine induced lethality in mice after oral administration
Outline: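 Male CD-1 mice in groups of ten, 18-28 g, dosed orally; controls got distilled water-Tween 80. d-Amphetamine sulfate 21 mg/kg sc 60 min post-drug, then aggregated five per wire cage at 80-84 °F. Dead mice replaced by marked untreated mice every 15 min. Deaths counted at 5 h post-amphetamine.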

Mus musculus [3] = test: Analgesic activity for the inhibition of phenylquinone induced writhing (PQW) after subcutaneous administration to mice; settings: sc
Mus musculus [4] = test: Delay in response to noxious heat stimuli in mice by tail flick method after subcutaneous administration; settings: sc
Mus musculus [5] = test: Antidepressant activity to prevent tetrabenazine induced ptosis (TBZ) in mice after intraperitoneal administration; settings: ip
Mus musculus [6] = test: Tested for antipsychotic activity to prevent amphetamine induced lethality in mice after intraperitoneal administration; settings: ip
Outline: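 Male CD-1 mice in groups of ten, 18-28 g, dosed ip; controls got distilled water-Tween 80. d-Amphetamine sulfate 21 mg/kg sc 60 min later, then aggregated five per wire cage at 80-84 °F. Dead mice replaced by marked untreated mice every 15 min. Deaths counted at 5 h post-amphetamine.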

Mus musculus [7] = test: Tested for analgesic activity for the inhibition of phenylquinone induced writhing (PQW) after oral administration to mice

Row | SMILES | ED50 (Mus musculus [1]) | ED50 (Mus musculus [2]) | ED50 (Mus musculus [3]) | ED50 (Mus musculus [4]) | ED50 (Mus musculus [5]) | ED50 (Mus musculus [6]) | ED50 (Mus musculus [7])
1 | CNCCSC1Cc2ccccc2Oc2ccccc21 (stereo not given) | 50 mg/kg | > 20 mg/kg | 4.8 mg/kg | 11.6 mg/kg | 0.9 mg/kg |  | 
2 | c1ccc2c(c1)CC(SCCN1CCOCC1)c1ccccc1O2 (stereo not given) | > 50 mg/kg | > 20 mg/kg | < 25 mg/kg | > 25 mg/kg | > 20 mg/kg |  | 
3 | CN(C)CCSC1=Cc2ccccc2Oc2ccccc21 | 50 mg/kg | > 20 mg/kg | 5.8 mg/kg | > 25 mg/kg | 8.4 mg/kg |  | 
4 | CN(CCSC1=Cc2ccccc2Oc2ccccc21)CC1CC1 | > 50 mg/kg |  | 6 mg/kg | > 25 mg/kg | > 20 mg/kg |  | 
5 | CNCCSC1Cc2ccccc2Oc2ccc(SC)cc21 (stereo not given) | 50 mg/kg | > 20 mg/kg | 6.4 mg/kg | > 25 mg/kg | 12.7 mg/kg |  | 
6 | CN(C)CCSC1=Cc2ccccc2Oc2ccc(F)cc21 | > 50 mg/kg | > 20 mg/kg | 10.3 mg/kg | 23.9 mg/kg |  |  | 
7 | CNCCSC1=Cc2ccccc2Oc2ccccc21 | 50 mg/kg |  |  | 11.6 mg/kg |  | > 20 mg/kg | 
8 | CNCCSC1=Cc2ccccc2Oc2ccc(SC)cc21 | > 50 mg/kg | > 20 mg/kg | < 25 mg/kg | > 25 mg/kg | 6.1 mg/kg |  | 
9 | O=C(c1ccc(F)cc1)C1CCN(CCSC2Cc3ccccc3Oc3ccccc32)CC1 (stereo not given) | > 50 mg/kg | > 20 mg/kg | 10.9 mg/kg | > 25 mg/kg | > 20 mg/kg |  | 9.5 mg/kg
10 | CSc1ccc2c(c1)C(SCCN(C)C)Cc1ccccc1O2 (stereo not given) | > 50 mg/kg | > 20 mg/kg | 10.4 mg/kg | > 25 mg/kg | 16 mg/kg |  | 
11 | CN(C)CCSC1Cc2ccccc2Oc2ccccc21 (stereo not given) | 50 mg/kg | > 20 mg/kg | > 25 mg/kg | > 25 mg/kg |  |  | 
12 | CSc1ccc2c(c1)C(SCCN(C)C)=Cc1ccccc1O2 | > 50 mg/kg | > 20 mg/kg | 5.3 mg/kg | 14.1 mg/kg | 9.4 mg/kg |  | 
13 | CNCCSC1Cc2ccccc2Oc2ccc(Cl)cc21 (stereo not given) | < 50 mg/kg | > 20 mg/kg | 5.3 mg/kg | 22.4 mg/kg | 1.5 mg/kg |  | 11.3 mg/kg
14 | CNCCSC1=Cc2ccccc2Oc2ccc(Cl)cc21 | > 50 mg/kg | > 20 mg/kg | 16 mg/kg | > 25 mg/kg | 5.9 mg/kg |  | 
15 | Br.CCN(CC)CCSC1Cc2ccccc2Oc2ccc(SC)cc21 (stereo not given) | > 50 mg/kg | > 20 mg/kg | 25 mg/kg | > 25 mg/kg | > 20 mg/kg |  | 
16 | Br.CN1CCN(CCSC2Cc3ccccc3Oc3ccccc32)CC1 (stereo not given) | > 50 mg/kg |  | 6.3 mg/kg | > 25 mg/kg | > 20 mg/kg |  | 
17 | CN(C)CCSC1Cc2ccccc2Oc2ccc(Cl)cc21 (stereo not given) | 30 mg/kg |  | < 25 mg/kg | > 25 mg/kg |  |  | 
18 | C1=C(SCCN2CCOCC2)c2ccccc2Oc2ccccc21 | > 50 mg/kg |  | > 25 mg/kg | > 25 mg/kg |  |  | 
19 | CSc1ccc2c(c1)C(SCCN(C(C)C)C(C)C)=Cc1ccccc1O2 | > 50 mg/kg |  | > 25 mg/kg | > 25 mg/kg | 25 mg/kg |  | 
20 | CN(C)CCSC1=Cc2ccccc2Oc2ccc(Cl)cc21 | > 50 mg/kg | > 20 mg/kg | > 25 mg/kg | > 25 mg/kg | > 20 mg/kg |  | 
21 | CCNCCSC1Cc2ccccc2Oc2ccccc21 (stereo not given) | > 50 mg/kg |  | 6.6 mg/kg | > 25 mg/kg | 20 mg/kg |  | 

Row | SMILES | ED50 (Mus musculus [1]) | ED50 (Mus musculus [2]) | ED50 (Mus musculus [3]) | ED50 (Mus musculus [4]) | ED50 (Mus musculus [5]) | ED50 (Mus musculus [6]) | ED50 (Mus musculus [7])
22 | CNCCSC1Cc2ccccc2Oc2ccc(F)cc21 (stereo not given) | 31.6 mg/kg | > 20 mg/kg |  | 5.1 mg/kg | 0.8 mg/kg |  | 
23 | CCN(CC)CCSC1=Cc2ccccc2Oc2ccccc21 | > 50 mg/kg | > 20 mg/kg | 25 mg/kg | > 25 mg/kg | > 20 mg/kg |  | 
24 | c1ccc(CCNCCSC2Cc3ccccc3Oc3ccccc32)cc1 (stereo not given) | > 50 mg/kg | 23 mg/kg | 9.3 mg/kg | > 25 mg/kg | > 20 mg/kg |  | 
25 | C1=C(SCCNCCc2ccccc2)c2ccccc2Oc2ccccc21 | > 50 mg/kg | > 20 mg/kg | 13.6 mg/kg | > 25 mg/kg | > 20 mg/kg |  | 
26 | CN(C)CCSC1Cc2ccccc2Oc2ccc(F)cc21 (stereo not given) | 52.3 mg/kg | > 20 mg/kg |  | 7.9 mg/kg | 2 mg/kg |  | 
27 | Fc1ccc2c(c1)C(SCCNCC1CC1)Cc1ccccc1O2 (stereo not given) | > 50 mg/kg | > 20 mg/kg | 10.7 mg/kg | > 25 mg/kg | > 20 mg/kg |  | 
28 | CCN(CC)CCSC1Cc2ccccc2Oc2ccc(Cl)cc21 (stereo not given) | > 50 mg/kg |  | 14.8 mg/kg | > 25 mg/kg | > 20 mg/kg |  | 
29 | CCN(CC)CCSC1=Cc2ccccc2Oc2ccc(SC)cc21 | > 50 mg/kg | > 20 mg/kg | > 25 mg/kg | > 25 mg/kg | > 20 mg/kg |  | 
30 | C=CCNCCSC1Cc2ccccc2Oc2ccc(F)cc21 (stereo not given) | > 50 mg/kg | > 20 mg/kg | 10.6 mg/kg | > 25 mg/kg | 3.5 mg/kg |  | 
31 | Fc1ccc2c(c1)C(SCCNCCc1ccccc1)Cc1ccccc1O2 (stereo not given) | > 50 mg/kg | > 20 mg/kg | > 10 mg/kg | > 25 mg/kg |  |  | 
32 | CCN(CC)CCSC1Cc2ccccc2Oc2ccccc21 (stereo not given) | > 50 mg/kg | > 20 mg/kg | 6.9 mg/kg | > 25 mg/kg | > 20 mg/kg |  | 
33 | C#CCN(C)CCSC1=Cc2ccccc2Oc2ccccc21 | > 50 mg/kg |  | 25 mg/kg | > 25 mg/kg | 12.2 mg/kg |  | 
34 | CCN(C)CCSC1=Cc2ccccc2Oc2ccccc21 | > 50 mg/kg |  | 25 mg/kg | > 25 mg/kg | 20 mg/kg |  | 
35 | CCN(C)CCSC1=Cc2ccccc2Oc2ccc(SC)cc21 | > 50 mg/kg | > 20 mg/kg | 25 mg/kg | > 25 mg/kg |  |  | 
36 | CC(C)=CCN1CC[C@]2(C)c3cc(O)ccc3C[C@H]1[C@H]2C [(+)-PENTAZOCINE] | > 25 mg/kg | > 20 mg/kg | 2.4 mg/kg | 14.6 mg/kg |  |  | 
37 | CN(C)CCCN1c2ccccc2Sc2ccc(Cl)cc21 [CHLORPROMAZINE] | > 50 mg/kg | 2.8 mg/kg |  |  |  |  | 
38 | CN1C(=O)CN=C(c2ccccc2)c2cc(Cl)ccc21 [DIAZEPAM] | 1.4 mg/kg | > 20 mg/kg |  |  |  |  | 
39 | CNCCSC1=Cc2ccccc2Oc2ccc(F)cc21 [FLURADOLINE] | > 50 mg/kg | > 50 mg/kg |  | 11.3 mg/kg | 0.32 mg/kg |  | 24.7 mg/kg
40 | CN(C)CCCN1c2ccccc2CCc2ccccc21 [IMIPRAMINE] | 50 mg/kg | > 20 mg/kg | 11 mg/kg | > 25 mg/kg | 1.3 mg/kg |  | 
41 | CN1CC[C@]23c4c5ccc(O)c4O[C@H]2[C@@H](O)C=C[C@H]3[C@H]1C5 [MORPHINE] | > 25 mg/kg | > 20 mg/kg | 0.36 mg/kg |  | 8.1 mg/kg |  | 
